Only some compounds are listed: those with a hit (about 1.9% of all), similar ones and a draw of the others.
NOD2 RIPK2 PPI: blocks binding of human NOD2 to RIPK2 | O43353 | CHO BLA complementation NOD2-RIPK2, CCF4 ratio | inhibition, % at 4.98 µM | 360,000 compounds, 0.38% hits; in the data active = inhibition above about 21%;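 also: 0% = vehicle only and 100% = reference blocker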
TLR9-MyD88 inh: inhibitors of human TLR9-MyD88 binding; Q9NR96+Q99836; CHO BLA complementation TLR9-MyD88, CCF4 FRET ratio; inhibition, % at 4.98 µM; 340,000 compounds, 0.21% hits;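 active = inhibition above the mean over all tested compounds plus 3 SD, cut at about 21% in these data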;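 also: 0% = DMSO only wells and 100% = clavulanate BLA inhibitor control wells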
TLR4 MyD88 comp: inhibitors of human TLR4-MyD88 binding. inhibition, % at 8.4 µM. 200,000 compounds, 0.18% hits. HeLa CL3-4 TLR4/MyD88 BLA complementation, FRET ratio. AID 861; in the data active = inhibition above about 25%;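 also: 0% = vehicle and 100% = reference inhibitor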
MC4R antag cAMP: antagonists of human melanocortin 4 receptor (MC4R). P32245. MC4R-expressing cells, MTII-stimulated cAMP, LANCE TR-FRET. inhibition, % at 6.5 µM. 360,000 compounds, 0.48% hits;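 active = inhibition above its plate's cutoff, the mean of tested wells on that plate plus 3 SD, cut at about 29% in these data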;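 also: 0% = Melanotan II alone and 100% = Melanotan II plus saturating MCL0020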
Target sequence (P32245 whole entry, looked up): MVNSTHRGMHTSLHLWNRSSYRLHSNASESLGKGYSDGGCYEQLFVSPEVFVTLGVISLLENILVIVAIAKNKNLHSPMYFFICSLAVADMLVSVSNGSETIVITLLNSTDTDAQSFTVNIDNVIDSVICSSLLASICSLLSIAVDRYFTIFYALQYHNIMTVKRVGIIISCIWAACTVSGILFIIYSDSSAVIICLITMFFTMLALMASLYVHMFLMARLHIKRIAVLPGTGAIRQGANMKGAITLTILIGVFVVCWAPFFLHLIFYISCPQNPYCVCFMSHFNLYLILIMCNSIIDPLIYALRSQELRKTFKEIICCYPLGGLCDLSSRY
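Material: U2OS-MC4R stable cell line | Reagent: Melanotan II challenge after compound preincubation | Doses: One concentration, 6.5 µM nominal | Incubation: 30-min compound preincubation, 1-h Melanotan II challenge, 1-h detection, room temperature | Signal: TR-FRET cAMP assay | Replicates: One well per compound, no replicates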
NTR1 agonist: activates human neurotensin receptor 1; activation, % at 20 µM; 330,000 compounds, 0.17% hits; NTR1-U2OS beta-arrestin-GFP spot imaging, agonist mode; P30989;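 active = activation at or above 40% of the spot to cytoplasm intensity ratio, with at least 20 cells analyzed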;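 also: 0% = DMSO without peptide and 100% = 100 nM NTR1 peptide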
MC4R ag barr: activates human MC4R beta-arrestin recruitment | activation, % at 8.9 µM | U2OS MC4R beta-arrestin complementation, luminescence; percent of melanotan II response, DMSO zero | AID 540308 | 360,000 compounds, 0.98% hits;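 active = activation above a per-plate cutoff, the mean activation of sample wells on that plate plus 3 SD, cut at about 8% in these data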
* marks the source's active call; other numbers are inactive results; x = no result given.

SMILES | NOD2 RIPK2 PPI | TLR9-MyD88 inh | TLR4 MyD88 comp | MC4R antag cAMP | NTR1 agonist | MC4R ag barr
CN(Cc1cc(=O)n2ccsc2n1)C1CCCCC1 | -11.6 | 5.5 | 2.6 | -9.0 | 1.0 | 3.4
Nc1nonc1-n1nnc(C(=O)N/N=C/c2ccccc2)c1CSc1ccc(Cl)cc1 | -2.0 | 3.8 | 1.6 | 1.3 | 4.7 | 9.1*
C=CCc1cccc2cc(C(=O)OCC(=O)c3ccccc3)c(=O)oc12 | -2.4 | -10.0 | -1.5 | 5.7 | 0.3 | 9.5*
Cc1ccc(C)c(NCCCCCCCC(=O)O)c1 | -8.8 | x | x | x | x | x
CCn1c(SCC(=O)Nc2cc(C)on2)nc2sc3c(c2c1=O)CCCC3 | -5.5 | 1.4 | -5.5 | 0.1 | 2.2 | 17.1*
Cc1nc(Cl)c2c(n1)NC(=O)CO2 | -16.1 | x | x | 14.4 | 1.8 | 1.8
NC1=NC[C@H](CC2CCCCC2)N1CCc1cc(C(F)(F)F)cc(C(F)(F)F)c1 | -19.4 | 1.6 | x | 10.2 | 5.9 | 9.3*
COCCCN1C(=O)C(CC(=O)NCC2CCCCC2)CC(C(=O)N(C(C)C)C(C)C)=C1C (stereo not drawn) | -16.9 | x | x | x | x | x
Cc1cc(NC(=O)CSc2nc(C(C)C)nc3sc4c(c23)CCCC4)no1 | 6.8 | 0.2 | 0.0 | 13.6 | 0.5 | 8.5*
OC[C@@H]1CN(Cc2ccco2)C[C@H](n2cnc3c(N4CCOCC4)ncnc32)O1 | -4.5 | x | x | 10.8 | x | 3.5
COc1ccc2cc3cc(C(=O)NCCC(C)C)oc3nc2c1 | -2.2 | 3.9 | x | 11.4 | -1.5 | 8.8*
O=C(Nc1cccc(F)c1)c1ccc(-c2ccccc2C(F)(F)F)o1 | x | x | -4.8 | x | x | x
CCOC(=O)c1c(-c2ccc(C)o2)csc1NC(=O)CSc1nncs1 | 22.4* | -11.1 | -4.4 | 21.0 | 7.3 | -1.6
CC(C)NC(=O)NC(=O)CSc1nnc(COc2ccccc2F)n1C(C)C1CC2CCC1C2 (stereo not drawn) | -0.3 | 8.1 | 8.8 | 21.1 | 26.0 | 9.5*
COc1ccc(OCC(=O)Nc2c(Cl)ccc3nsnc23)cc1 | 4.6 | -4.5 | x | 12.6 | 0.3 | -4.3
CCN(CC)C(=O)C1=C(C)N(CCCOC)C(=O)C(CC(=O)NCCCN(C)C)C1 (stereo not drawn) | -1.7 | 9.8 | x | 14.8 | x | -0.8
COC(=O)c1sc2ncccc2c1OCc1ccc(Cl)cc1 | -8.5 | 0.2 | -2.4 | 5.2 | 6.7 | 8.8*
COc1ccccc1C(=O)NCC(=O)OCC(=O)N1CC(C)OC(C)C1 (stereo not drawn) | 4.2 | -11.7 | x | 10.7 | -1.2 | -0.6
CCC(SC1=N/C(=C/c2ccccc2)C(=O)N1c1ccccc1)C(=O)Nc1cc(C)on1 (stereo not drawn) | 1.5 | 4.1 | -3.4 | -2.9 | 2.1 | -1.8
FC(F)(F)c1nc(NCc2ccccc2)c2nnn(Cc3ccccc3)c2n1 | -7.1 | -5.0 | x | -8.2 | 5.9 | 8.4*
COc1ccc(/C=N/NC(=O)c2nc(Cl)c(Cl)c(N)c2Cl)cc1COc1ccc(F)cc1F | -3.3 | -9.6 | -16.8 | -7.7 | 7.3 | 10.6*
COc1ccc(Cn2cc(C(=O)O)c(=O)c3ccccc32)cc1 | 4.8 | 0.8 | 4.8 | 2.6 | 0.0 | -1.4
C#CCOCCOCCOCCNc1nc(N2CCN(C(=O)CCCCCCCCCCNC(=O)[C@H](CCCCN)n3cc(C)nn3)CC2)nc(N2CCN(C(=O)CCCCCCCCCCNC(=O)[C@H](CCCN=C(N)N)n3cc(C[C@@H](C)CC)nn3)CC2)n1 | x | x | x | x | 16.4 | x
O=S(=O)(NC1=NCCCCC1)c1ccc(F)cc1F | 4.5 | -1.1 | x | 3.2 | 0.6 | -2.6
COc1ccc(CC(N)c2csc(NC(=O)c3cccc(OC(F)(F)F)c3)n2)cc1 (stereo not drawn) | -7.5 | x | x | -12.0 | x | 8.9*
CCOC(=O)c1[nH]c2ccc(Cl)cc2c1NC(=O)c1nonc1C | 3.5 | -6.4 | 5.4 | 3.7 | 0.1 | 8.9*
Cc1ccccc1C(=O)Nc1cccc(NC(=S)NC(=O)c2cccs2)c1 | -5.9 | -3.8 | -5.0 | 9.2 | 11.6 | 4.6
CCCCN(CC)C(=O)c1cc2c(=O)[nH]c3ccc(C)cc3c2s1 | 2.3 | 3.0 | x | 4.7 | 17.5 | -2.0
CCN(CC)c1ccc(C(=O)NNC(=O)CCNC(=O)c2ccccc2)cc1 | -11.7 | 0.2 | x | 6.7 | 3.8 | -4.6
CCOC(=O)c1c(C)n(C)c2ccc(OCC(O)CN3CCCCCC3)cc12 (stereo not drawn) | 4.8 | 4.8 | -10.4 | -1.6 | 1.8 | -0.3

Screening results deposited in PubChem by several laboratories.
